# Assay results published in PubChem BioAssay AID651935 (Vanderbilt Specialized Chemistry Center, 2012).
# Active and inactive are the calls of the source. No rule for the calls is given here.
# Target: Muscarinic acetylcholine receptor M4 (Rattus norvegicus) (UniProt P08485)
# Test: M4 receptor potentiation by M5-directed compounds, selectivity assay for M5 PAM discovery project, CHO cells, rat M4, calcium flux (AID 651935)
# How it was run: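 Assay system: CHO-K1 cells stably expressing rat M4 receptor with chimeric Gqi5 / Buffer or medium: HBSS plus HEPES and probenecid, pH 7.4 / Also added: acetylcholine EC20 / Schedule: dye load 45-60 min 37 °C, compound 1.5 min pre-incubation / Signal: calcium mobilization by Fluo-4 AM fluorescence / Evaluation: baseline-corrected signal as % of maximal acetylcholine response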
# Chain of Muscarinic acetylcholine receptor M4 (Rattus norvegicus) (P08485 whole entry, looked up): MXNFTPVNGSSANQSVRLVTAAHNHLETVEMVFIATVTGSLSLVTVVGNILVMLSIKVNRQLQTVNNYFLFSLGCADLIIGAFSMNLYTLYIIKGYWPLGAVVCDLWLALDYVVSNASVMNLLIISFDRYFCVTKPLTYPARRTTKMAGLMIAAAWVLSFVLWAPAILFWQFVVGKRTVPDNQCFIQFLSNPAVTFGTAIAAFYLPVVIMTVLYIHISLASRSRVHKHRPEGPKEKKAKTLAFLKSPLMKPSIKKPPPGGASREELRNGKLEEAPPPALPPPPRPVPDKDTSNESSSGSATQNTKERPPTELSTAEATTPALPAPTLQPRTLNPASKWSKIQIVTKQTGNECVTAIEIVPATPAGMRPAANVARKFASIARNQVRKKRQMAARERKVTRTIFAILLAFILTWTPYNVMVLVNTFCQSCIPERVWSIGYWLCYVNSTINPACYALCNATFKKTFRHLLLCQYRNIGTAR
structure (smiles),measurement,value
O=C1C(=O)N(CCOc2ccccc2)c2ccc(OC(F)(F)F)cc21,outcome,inactive
